Data: ChEMBL document CHEMBL1142109, “Arzanol, an anti-inflammatory and anti-HIV-1 phloroglucinol alpha-Pyrone from Helichrysum italicum ssp. microphyllum” (J Nat Prod, 2007)
Calls of active or inactive are those of the source. The calls are words filed in the database; no cut-off is given here.

Assays:
[1] = organism: Homo sapiens; experiment: (§1) Inhibition of TNFalpha activated NF-kappaB dependent transactivation of HIV-1 LTR Luc in 5.1 cells; assay type: cell-based
Outline: (§2)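 A T cell line stably carrying HIV-1 LTR-driven luciferase was preincubated with increasing concentrations for 30 min, then stimulated with TNFα (2 ng/mL) for 6 h. Cells were lysed in Tris-phosphate buffer pH 7.8 with Triton X-100. Luciferase was read and normalized to Bradford protein (RLU/µg) after subtracting lysis-buffer background. Results are fold induction over untreated cells, with at least three repeats.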

[2] = tested on: Human immunodeficiency virus 1; experiment: Inhibition of VSV-pseudotyped HIV1 replication in Jurkat T cells; assay type: functional, organism-based
Outline: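 Jurkat T cells (10^6/mL) pretreated 30 min with increasing concentrations before infection with VSV-pseudotyped pNL4-3.Luc.R-E- virus (Env-, Vpr-; stock made in 293T cells), 200 ng HIV-1 gag p24 per culture. After 24 h the cells were washed twice in PBS and luciferase activity in the lysates was read as % of infected untreated cells. Mean ± SD of three independent experiments.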

[3] = tested on: Monocyte; experiment: Inhibition of IL1-beta production in LPS-stimulated human primary monocytes by ELISA; assay type: functional
Outline: (§3)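 Primary monocytes from healthy donors were seeded at (1-2) × 10^6 cells/well at 37 °C/5% CO2. Nonadherent cells were removed and the medium replaced with RPMI-1640 plus 1% human serum. Cells were preincubated with increasing compound concentrations for 30 min, then stimulated with LPS (10 ng/mL) for 24 h. Supernatants were cleared at 10000g for 10 min. Cytokines were measured by ELISA and PGE2 by EIA.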

[4] = tested on: Monocyte; experiment: Inhibition of TNFalpha production in LPS-stimulated human primary monocytes by ELISA; assay type: functional; outline: as §3
[5] = tested on: Monocyte; experiment: Inhibition of IL6 production in LPS-stimulated human primary monocytes by ELISA; assay type: functional; outline: as §3
[6] = tested on: Monocyte; experiment: Inhibition of IL8 production in LPS-stimulated human primary monocytes by ELISA; assay type: functional
[7] = tested on: Monocyte; experiment: Inhibition of PGE2 production in LPS-stimulated human primary monocytes by ELISA; assay type: functional; outline: as §3
[8] = as §1; assay type: cell-based; conditions: Homo sapiens; outline: as §2

With `C=C(CO)[C@@H]1Cc2cc(C(C)=O)ccc2O1` the Activity [1] was “inactive”.

In the case of `C=C(CO)[C@H]1Oc2ccc(C(C)=O)cc2[C@H]1OC(C)=O`, the Activity [1] is reported as “inactive”.

In the case of `C=C(COC(C)=O)[C@@H]1Cc2cc(C(C)=O)ccc2O1`, the Activity [1] is reported as “inactive”.

With `C=C(COC(C)=O)[C@H]1Oc2ccc(C(C)=O)cc2[C@H]1OC(C)=O` the Activity [1] was “inactive”.

In the case of `CCC(C)C(=O)C(C)c1oc(=O)c(C)c(O)c1C` (stereo not drawn), the Activity [1] is reported as “inactive”.

For `CCc1oc(=O)c(Cc2c(O)c(CC=C(C)C)c(O)c(C(C)=O)c2O)c(O)c1C` [ARZANOL], the Activity [2] was “Dose-dependent effect”, the IC50 [3] was 5.6 µM and the IC50 [4] was 9.2 µM. The IC50 [5] was 13.3 µM, the IC50 [6] was 21.8 µM and the IC50 [7] was 18.7 µM. The IC50 [8] was 5 µM.

With `CCc1oc(=O)c(Cc2c(O)c(C)c(CC)oc2=O)c(O)c1C` [HELIPYRONE] the IC50 [8] was 8.7 µM.
